The sample as a whole holds a higher share of hits than the screen did.
Lung fibro prol: blocks proliferation of human lung fibroblasts | 1.1% of 85,000 active | AID 719 | LL 47 human lung fibroblast viability, ATP luminescence; active compounds read low | viability, % at 10 µM;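 active = viability at or below 50% in the single dose screen; inactive = viability above 50%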;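 note: compound exposure lasted 72 h before the ATP readout; 100% = median luminescence of untreated cell-only wells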
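Assay system: human lung fibroblast line LL 47, low passage. Input: 1,150 fibroblasts seeded per well. Times: overnight cell rest, 72 h compound treatment at 37 °C. Evaluation: % viability of median cell-only signal. Technique: luminescent ATP detection, CellTiter-Glo. Control set: cell-only wells, no compound.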
H69AR growth 86K: growth inhibitors of human H69AR lung tumor cells; H69AR lung tumor viability, ATP luminescence, 72 h; active compounds read low; viability, % at 10 µM; 6% of 85,000 active;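 active = viability at or below 40%; inactive = viability above 40%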;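 note: multidrug resistant small cell line overexpressing MRP-1 efflux transporter; 100% = mean luminescence of untreated control wells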
Candida biofilm: kills Candida albicans biofilms. inhibition, % at 6 µM. C. albicans biofilm + clotrimazole, Alamar Blue. AID 834. 0.14% of 85,000 active;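 active = inhibition above 20%; inactive = inhibition below 20%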;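 note: preformed 24 hr biofilms exposed to compound for 48 hr; 0% = biofilm without compound and 100% = blank killed by clotrimazole plus chlorhexidine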
PTEN del growth: growth suppressors of cells with PTEN tumor suppressor deletion | AID 827 | viability, % at 10 µM | HCT116 PTEN-null viability, CellTiter-Glo, 60 h; active compounds read low | 1.2% of 140,000 active;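 active = viability at or below a set limit, 4 SD under the median of all tested compounds, cut at about 3.7% in these data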;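 note: PTEN knockout HCT116 line with beta catenin targeted HCT116 as companion control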
HUVEC prolif 384: blocks proliferation of human endothelial cells. HUVEC proliferation, CellTiter-Glo luminescence, 72 h; active compounds read low. viability, % at 10 µM (by protocol). 1.1% of 86,000 active;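 active = viability at or below 30%; inactive = viability above 30%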;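 note: 100% = median luminescence of DMSO-only cell control wells on each plate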
bCat KO growth: beta-catenin-lacking colon tumor cell growth suppression | AID 818 | 1.5% of 140,000 active | HCT116 beta-catenin knockout viability, CellTiter-Glo, 60 h; active compounds read low | viability, % at 10 µM;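 active = viability at or under a set limit, the compound median less 4 SD, cut at about 6% in these data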;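 note: 0% = Hyamine 1622 control at 20 µM and 100% = untreated cell control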
* = called active by the depositor; . = no result given.

SMILES	Lung fibro prol	H69AR growth 86K	Candida biofilm	PTEN del growth	HUVEC prolif 384	bCat KO growth
Cc1cc2c(c(Sc3ccccc3)n1)C(=O)OC2	100	92	-4	101	95	96
COc1cc(C(=O)Nc2nc3ccccc3s2)ccc1OCc1c(C)noc1C	80	19*	2	47	74	58
CCn1cc(C(=O)O)c(=O)c2cnc(N3CCN(C(=O)Nc4cccc5ccccc45)CC3)nc21	96	57	9	.	109	.
CCCCC(=O)Nc1cccc(-c2nnc(-c3ccccc3)o2)c1	105	60	3	77	71	84
Cc1cccc(NC(=O)c2c(O)c3cccc4c3n(c2=O)CCC4)n1	100	85	4	98	103	92
COc1ccc(Nc2ncnc3c2cnn3-c2ccccc2)cc1OC	112	37*	13	102	90	91
Oc1ccc(CN2CCc3ccccc3C2)c2cccnc12	13*	38*	8	1.7*	44	2.1*
COc1cccc(NC(=O)CCS(=O)(=O)c2cccs2)c1	.	98	6	99	88	98
CC(C)[C@H](N)c1nnc(SC/C=C/c2ccccc2)o1	104	98	7	97	89	91
Cc1nc(NC(C)C)c2cnn(CCc3ccccc3)c2n1	.	.	.	115	.	109
COc1cccc(/C=C/C(=O)c2ccc[nH]2)c1	77	19*	10	32	76	35
CCOc1cc(-c2c(C#N)c(N)nc3c2CCCC3)ccc1O	104	70	6	101	102	91
O=C(Oc1ccc2[nH]cc(CCN3C(=O)c4ccccc4C3=O)c2c1)c1ccco1	106	99	10	112	98	94
CCOC(=O)CN(C(=O)CSc1nnc(COc2ccc(OC)cc2)n1C)c1ccccc1	90	96	4	90	97	92
Cc1[nH]c2ccccc2c1C(=O)COC(=O)c1c(-c2c(F)cccc2Cl)noc1C	.	.	.	75	.	84
Nc1nsc2ccccc12	.	.	.	4	.	4.7*
O=C(Nc1ccc(-c2nc3cc(Cl)ccc3o2)cc1)C1CCCO1 (stereo not given)	71	33*	-1	23	113	26
CCCn1c(/C=N/Nc2nc3ccccc3[nH]2)nc2ccccc21	.	.	.	3.0*	.	3.6*
Cc1ccc(-n2c(SCC(=O)Nc3cccc(S(N)(=O)=O)c3)nc3ccccc32)cc1	.	.	.	56	.	68
Cc1cc(Br)c(OCc2ccc(C(=O)N/N=C3\CC4CC=CC34)cc2)c(Br)c1 (stereo not given)	.	.	.	83	.	90
OCc1ccc(O)c2ncccc12	28*	22*	7	5	112	4.3*
Cc1cc(C)nc(NC2=NCCN2C(=O)Nc2ccc(Cl)c(Cl)c2)n1	85	22*	7	.	65	.
O=S(=O)(Nc1nc(CN2CCOCC2)nc2sc3c(c12)CCCC3)c1cc(F)ccc1F	93	67	7	88	86	82
Cc1ccc(NC(=O)CSc2nnc(-c3ccc(S(=O)(=O)N4CCCC4)cc3)o2)cc1C	92	32*	1	89	53	101
CCCCN(Cc1ccco1)C(=O)Cn1ncc2c(=O)oc3ccc(C)cc3c21	.	.	.	95	.	92
SMILES	Lung fibro prol	H69AR growth 86K	Candida biofilm	PTEN del growth	HUVEC prolif 384	bCat KO growth
Clc1ccc(Nc2ncnc3c2cnn3-c2ccccc2)cc1	100	95	-19	76	93	80
Cc1cccc(N2CCN(C(=O)c3cn(C)c(=O)c4c3c3ccccc3n4C)CC2)c1C	85	31*	0	23	36	34
O=C(CC1CCCC1)OCn1nnc2ccccc2c1=O	107	94	7	94	102	99
COC(=O)/C(=C\Nc1ccc(Cl)c2ccccc12)c1ncc(C(F)(F)F)cc1Cl	93	33*	-2	82	108	83
CCC(c1nnnn1CCc1ccccc1)N(Cc1ccco1)Cc1cc2cc(C)cc(C)c2[nH]c1=O (stereo not given)	83	26*	9	6	82	12
CCOC(=O)/C(=N\Nc1cc(Cl)ccc1Cl)N1CCN(CC)CC1	.	.	.	77	.	60
CC(=O)c1cc2c(cc1NS(=O)(=O)c1ccccc1)OCO2	84	82	1	88	80	87
CCC(C)(C)n1nnnc1C(c1ccc(O)c(OC)c1)N1CCc2ccccc2C1 (stereo not given)	87	34*	1	89	94	95
O=C(NC(NNc1ccc([N+](=O)[O-])cc1)(C(F)(F)F)C(F)(F)F)c1ccccc1Cl	.	.	.	84	.	82
O=Cc1cn(-c2ccc(F)cc2)c2ccccc12	.	.	.	94	.	94
CCN(CC)c1ccc(Nc2nc(N3CCOCC3)c3ccccc3n2)cc1	88	32*	4	21	81	14
Clc1ccc2nc(C3CCN(Cc4nnnn4C4CCCCC4)CC3)[nH]c2c1	64	15*	-1	30	68	27
Cc1cc(NC(=O)NC2(C(F)(F)F)Oc3ccc(Cl)cc3O2)no1 (stereo not given)	.	.	.	41	.	56
COc1cccc(CSc2nnc(-c3ccco3)n2C)c1	.	87	1	107	100	109
O=C(Nc1ccc(SC(F)F)cc1)c1cccc2nc3ccccc3nc12	39*	10*	1	70	26*	50
COc1ccc(C(=O)NNC(=O)CSc2nnc(COc3ccccc3OC)n2C)cc1	.	.	.	105	.	94
COc1cccc(C(=O)Nc2cc3c(cc2C(C)=O)OCCO3)c1	.	.	.	100	.	93
CCN(CC)S(=O)(=O)c1ccc2oc(C(=O)NCc3ccc(C)cc3)c(C)c2c1	88	38*	3	72	85	80
Cn1c(=O)c(=O)n(C)c2cc(S(=O)(=O)N3CCN(c4cccc(C(F)(F)F)c4)CC3)ccc21	95	84	6	96	68	92
O=C(COC(=O)Cc1cn2ccsc2n1)Nc1nc2ccccc2s1	93	7.2*	1	97	96	83
Cc1ccc(/C=C/C(=O)c2nc3ccccc3[nH]2)cc1	.	.	.	2.7*	.	2.5*
CCN(CCNC(=O)c1cc(C)nn1-c1ccccc1)c1ccccc1	90	92	13	89	101	77
Cc1cc(C)c(C)c(S(=O)(=O)NCc2ccc(C(=O)N3CCCCC3)cc2)c1C	99	33*	2	86	95	78
CCc1ccc2oc(-c3cc(N)cc(C)c3O)nc2c1	82	23*	-2	73	81	64
O=C(c1cc2ccccc2oc1=O)N(Cc1ccccc1)Cc1ccc2c(c1)OCO2	94	109	10	88	87	85
CCOc1ccc2ccccc2c1C(=O)N1CCN(c2ccccc2)CC1	59	15*	-5	22	49	20
O=C(N/N=C/c1ccc2c(c1)OCO2)C1COc2ccccc2O1 (stereo not given)	.	.	.	71	.	81
CCCOc1ccccc1-n1sc2c(c1=S)-c1cc(OC)cc3c1N(C(=O)C3=O)C2(C)C	74	1.5*	4	3.0*	47	46

Source: PubChem
